This is a sample that favours compounds with a hit; in the whole collection about 6.7% have one here.
GRIN3A LBD mod – modulates the human NR3A ligand-binding domain; Tm shift relative to glycine control, % at 25 µM; NR3A LBD differential scanning fluorimetry, Tm shift; 0% = protein alone, 100% = glycine-bound protein; 2.5% of 340,000 active;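 active means melting temperature shift of at least 10% of the positive control shift, at one fixed dose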
Beta apoptosis – beta cell apoptosis inhibition | 0.8% of 300,000 active | INS-1E cytokine-induced death, ATP luminescence, 48 h; percent of positive-control rescue, neutral wells zero | protection from apoptosis, % (no concentration beside the values);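 active means Every replicate reaches about 75%, or at least half do and their mean reaches it too, limit read from the data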;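 further: 0% = cytokine-treated negative control wells and 100% = positive control rescue; higher means more ATP so stronger rescue from cytokine killing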
CHOP inhibitor – CHOP inhibition in unfolded protein response | CHO-K1 CHOP-promoter luciferase, tunicamycin-induced, 15-18 h | inhibition, % at 10 µM | 3.8% of 220,000 active;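 active means compounds that reduced the stress-induced luciferase reporter signal by more than about 70% of percent inhibition, limit read from the data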;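 further: 0% = tunicamycin plus vehicle and 100% = wells without tunicamycin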
T cruzi repl – blocks replication of Trypanosoma cruzi | inhibition, % (concentration not given with the values) | T. cruzi beta-gal in NIH3T3, luminescence, 90 h | 1.4% of 300,000 active;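 active means mean inhibition across valid replicates above about 55%, limit read from the data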;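 further: signal also drops with host cell toxicity which is not excluded here; 0% = plate median of DMSO wells and 100% = zero luminescence signal; higher percent means less beta-gal luminescence so fewer parasites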
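System – NIH/3T3 host cells with β-galactosidase reporter T. cruzi · Doses – single 50 nL compound addition per well in DMSO · Reagent – 5000 T. cruzi trypomastigotes/well · Medium – Low-serum DMEM with 2% FBS · Timing – ≥90 h infection period, 3 h prior cell attachment · Evaluation – parasite load inhibition, % · Technique – GalScreen luminescence, 60 min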
CSC inhib – cancer stem cell inhibition; cancer stem cell-like cells viability, luminescence; inhibition, % at 7.5 µM; 1.1% of 300,000 active; in the data active means inhibition above about 75%; tested in HMLE shEcad cells
PREPL inhibitor – human PREPL enzyme inhibition. recombinant PREPL, fluorescence polarization activity-based probe. inhibition, % at 5.96 µM. 0.68% of 320,000 active; in the data active means inhibition above about 43%;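 further: 0% = enzyme with DMSO and 100% = wells lacking enzyme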
Target sequence (Q4J6C6 whole entry, looked up): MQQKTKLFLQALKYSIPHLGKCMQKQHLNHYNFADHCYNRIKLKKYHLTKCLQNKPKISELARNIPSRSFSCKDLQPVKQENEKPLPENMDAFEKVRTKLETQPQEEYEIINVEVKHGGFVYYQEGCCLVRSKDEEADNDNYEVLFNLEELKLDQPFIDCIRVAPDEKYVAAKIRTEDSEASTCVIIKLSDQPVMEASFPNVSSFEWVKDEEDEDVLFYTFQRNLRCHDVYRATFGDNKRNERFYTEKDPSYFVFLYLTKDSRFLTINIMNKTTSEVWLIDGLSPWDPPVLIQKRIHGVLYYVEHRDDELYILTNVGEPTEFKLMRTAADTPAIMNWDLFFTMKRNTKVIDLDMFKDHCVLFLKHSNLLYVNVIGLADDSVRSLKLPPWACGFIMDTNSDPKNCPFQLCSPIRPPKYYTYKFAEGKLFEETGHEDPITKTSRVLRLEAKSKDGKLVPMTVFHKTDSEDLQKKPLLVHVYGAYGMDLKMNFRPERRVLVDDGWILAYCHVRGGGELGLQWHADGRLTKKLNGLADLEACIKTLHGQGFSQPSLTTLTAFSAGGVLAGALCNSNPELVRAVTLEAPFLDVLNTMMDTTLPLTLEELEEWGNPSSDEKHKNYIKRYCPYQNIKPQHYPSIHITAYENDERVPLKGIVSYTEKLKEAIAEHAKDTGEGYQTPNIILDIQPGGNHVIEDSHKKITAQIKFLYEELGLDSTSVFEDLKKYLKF
The depositor's hits bear a star; x = not tested or not shown.

SMILES | GRIN3A LBD mod | Beta apoptosis | CHOP inhibitor | T cruzi repl | CSC inhib | PREPL inhibitor
COc1ccc(/C=C/C(=O)C(C(N)=O)=C2SCCS2)cc1 | -12 | -4 | -33 | 10 | 4 | 12
COc1cccc(NC(=O)c2cccc(N3C(=O)C4C5C=CC(C5)C4C3=O)c2)c1 (centres undefined) | -1 | -8 | x | 9 | -4 | -1
CC(OC(=O)CN(C)S(=O)(=O)c1ccc(Cl)cc1)C(=O)Nc1cccc(Cl)c1 (centres undefined) | 0 | -15 | 83* | -5 | -12 | -10
COc1ccc2c(c1)c1ncn(CCN3CCCCC3)c(=O)c1n2C | 0 | -5 | 43 | 2 | -7 | 11
O=C(Nc1nc(-c2cccc3ccccc23)cs1)c1cnccn1 | -2 | 3 | 93* | -12 | 24 | -17
COc1ccc(/C=C/c2nc3ccccc3n2C)cc1 | -5 | 106* | 81* | 10 | 88* | 10
Cc1nn(-c2ccccc2)c(N)c1Sc1cccc([N+](=O)[O-])c1 | 2 | 3 | 11 | 38 | 3 | -3
CCCCOC(=O)Nc1ccc(S(=O)(=O)Nn2cnnc2)cc1 | 1 | 1 | 18 | -12 | -15 | 12
CCN(c1ccccc1)c1ncnc2c1cnn2-c1ccccc1 | 0 | 0 | 79* | -18 | 54 | -19
Cc1cc(C)c2cc(CN(Cc3cccnc3)C(=O)c3ccc(F)cc3)c(Cl)nc2c1 | 0 | 23 | 24 | 59* | -9 | 7
CN(CC(=O)Nc1ccc(N2CCOCC2)cc1)CC(=O)Nc1ccc(C(F)(F)F)cc1 | -5 | -1 | 14 | x | 28 | 27
Cc1nc(N2CCC(C)CC2)c2c(C)c(C(=O)Nc3cccc(C(F)(F)F)c3)sc2n1 | 12* | 3 | 33 | 38 | 28 | 1
CC(=O)c1coc2c1cc(O)c1ccccc12 | 2 | 0 | 3 | 2 | 28 | 4
O=C(Nc1ccc(Nc2ccccc2)cc1)Nc1ccccc1Cl | 18* | 10 | -19 | 4 | 100* | 23
OC(CNCc1ccccc1)COc1ccccc1 (centres undefined) | 2 | -3 | x | -10 | 5 | 0
Cc1ccc(-c2csc(NC(=O)CCNC(=O)c3ccc(Cl)cc3)n2)cc1 | 1 | -1 | -2 | -6 | x | 1
CC(C)Nc1nc(Oc2ccc(Cl)cc2)cc(C(F)(F)F)n1 | 3 | 26 | 74* | 6 | 20 | 4
CCN(CC)CCN(C(=O)c1ccc2c(c1)CCCC2)c1nc2c(C)cccc2s1 | 2 | 8 | x | 31 | 30 | -12
CCCCCN(C(=O)CCC(=O)OCC(=O)N1CCCC(C)C1)c1c(N)n(CCCC)c(=O)[nH]c1=O (centres undefined) | 0 | -11 | x | 1 | -10 | -1
Cc1cc(C)c(S(=O)(=O)Nc2ccc3c4c(cccc24)CC3)c(C)c1 | -6 | 14 | 59 | 7 | 93* | -10
O=C(NNC(=O)c1cccc(S(=O)(=O)N2CCCCC2)c1)c1ccccc1 | 4 | -1 | x | x | -11 | -2
COc1ccc(NC(=O)c2ccc3c(c2)OCO3)cc1Cl | 26* | 16 | -14 | -3 | x | -2
Cc1nn(Cc2ccc(Cl)cc2)c(C)c1NC(=O)CCCn1nc([N+](=O)[O-])c(Cl)c1C | -2 | 1 | 56 | 57* | -2 | 22
COc1cc(/C=N/NC(=O)c2cc3ccccc3[nH]2)ccc1O | 34* | 4 | x | -1 | 13 | 39
CCCCCCCCCC(=O)N/N=C/c1ccc(C)s1 | -5 | 22 | 95* | -2 | 18 | -5
SMILES | GRIN3A LBD mod | Beta apoptosis | CHOP inhibitor | T cruzi repl | CSC inhib | PREPL inhibitor
Cc1nnc(NC(=O)Nc2cccc(Cl)c2)s1 | -26 | -10 | 49 | -5 | 13 | 7
CC1CCN(C(=O)CSc2nnc(CNC(=O)c3ccc(S(=O)(=O)N(C)C)cc3)o2)CC1 | 1 | -6 | x | 6 | -2 | -2
COc1cc(/C=C2\SC(=O)N(c3cccc(Cl)c3)C2=O)cc([N+](=O)[O-])c1O | 1 | x | 105* | x | x | x
COc1cc(OC)cc(C(=O)NCC(=O)OC2CCCCC2=O)c1 (centres undefined) | 1 | -5 | x | x | x | 6
O=C(CSc1ccccc1)Nc1nc2ccccc2[nH]1 | -3 | -1 | -12 | -8 | 53 | -16
Fc1ccc(N=c2ssnc2Cl)c(F)c1 | 4 | 3 | 82* | -18 | -4 | -7

Screening results (PubChem BioAssay)
